These results are taken from ChEMBL document CHEMBL1671829, “Activation of Neuropeptide FF Receptors by Kisspeptin Receptor Ligands” (ACS Med Chem Lett, 2011).

Test [1] concerns the target T1, Galanin receptor type 1 (Homo sapiens) (UniProt P47211).
T1 sequence (whole entry): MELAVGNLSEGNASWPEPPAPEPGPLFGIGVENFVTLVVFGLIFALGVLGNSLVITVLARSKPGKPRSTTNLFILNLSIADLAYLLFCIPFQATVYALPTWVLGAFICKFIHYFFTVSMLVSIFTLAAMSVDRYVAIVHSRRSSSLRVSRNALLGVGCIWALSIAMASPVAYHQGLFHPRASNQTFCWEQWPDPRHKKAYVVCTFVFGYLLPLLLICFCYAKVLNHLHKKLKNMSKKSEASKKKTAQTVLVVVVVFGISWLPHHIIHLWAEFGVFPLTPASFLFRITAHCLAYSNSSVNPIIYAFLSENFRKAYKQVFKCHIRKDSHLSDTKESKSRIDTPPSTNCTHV
Put plainly: Displacement of [125I]-Tyr9-galanin from GalR1 at 10 uM after 1 hr. The essentials:
(§1)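 Single-point radioligand binding inhibition on receptor membrane preparations, test peptide at 10 μM. Radioligands are [125I]Tyr9-galanin for GALR1–3, [125I]-prolactin-releasing peptide-20 for PrRPR, and (d-[125I]Tyr1, MePhe3)-NPFF for NPFFR1 and NPFFR2. Read-out is % inhibition of specific binding, mean of duplicate analyses.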
A general note: Displacement assays read how much labelled ligand stays bound in the presence of the test substance.

Test [2] addresses T2, Galanin receptor type 2 (Homo sapiens) (UniProt O43603).
T2 sequence (whole entry): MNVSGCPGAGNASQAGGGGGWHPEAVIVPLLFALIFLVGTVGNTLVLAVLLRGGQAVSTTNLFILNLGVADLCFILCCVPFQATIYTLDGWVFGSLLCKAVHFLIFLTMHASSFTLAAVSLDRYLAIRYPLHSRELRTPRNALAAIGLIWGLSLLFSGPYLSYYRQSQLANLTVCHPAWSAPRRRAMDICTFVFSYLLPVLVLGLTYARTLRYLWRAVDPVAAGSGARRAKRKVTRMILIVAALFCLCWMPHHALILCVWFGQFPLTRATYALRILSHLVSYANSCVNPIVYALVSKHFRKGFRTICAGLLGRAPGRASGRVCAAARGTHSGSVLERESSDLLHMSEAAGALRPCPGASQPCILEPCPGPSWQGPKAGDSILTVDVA
Put plainly: Displacement of [125I]-Tyr9-galanin from GalR2 at 10 uM after 1 hr. The essentials:
as §1

The target of test [3] is T3, Galanin receptor type 3 (Homo sapiens) (UniProt O60755).
T3 sequence (whole entry): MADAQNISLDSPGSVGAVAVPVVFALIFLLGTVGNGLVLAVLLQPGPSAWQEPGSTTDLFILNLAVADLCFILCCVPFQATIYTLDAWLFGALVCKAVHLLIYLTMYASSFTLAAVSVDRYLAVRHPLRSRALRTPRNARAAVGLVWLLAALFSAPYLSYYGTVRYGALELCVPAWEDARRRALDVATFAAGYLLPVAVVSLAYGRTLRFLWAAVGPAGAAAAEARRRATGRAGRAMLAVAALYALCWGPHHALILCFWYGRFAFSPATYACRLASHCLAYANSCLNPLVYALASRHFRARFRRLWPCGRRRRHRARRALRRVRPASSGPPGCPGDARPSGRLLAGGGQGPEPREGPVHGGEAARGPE
Put plainly: Displacement of [125I]-Tyr9-galanin from GalR3 at 10 uM after 1 hr. The essentials: as §1

For test [4], the target named is T4, Prolactin-releasing peptide receptor (Homo sapiens) (UniProt P49683).
T4 sequence (whole entry): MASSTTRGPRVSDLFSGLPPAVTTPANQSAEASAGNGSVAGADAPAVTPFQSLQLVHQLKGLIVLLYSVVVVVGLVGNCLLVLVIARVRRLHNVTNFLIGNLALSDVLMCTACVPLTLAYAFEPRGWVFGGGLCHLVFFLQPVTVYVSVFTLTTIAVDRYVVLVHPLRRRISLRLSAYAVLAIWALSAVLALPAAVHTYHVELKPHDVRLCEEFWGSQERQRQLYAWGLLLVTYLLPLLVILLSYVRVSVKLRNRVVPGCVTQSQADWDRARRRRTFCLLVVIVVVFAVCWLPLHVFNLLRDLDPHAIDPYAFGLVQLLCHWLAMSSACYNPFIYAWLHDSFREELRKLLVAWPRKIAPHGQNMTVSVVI
Put plainly: Displacement of [125I]-prolactin releasing peptide-20 from PrRPR at 10 uM after 30 mins. The essentials:
as §1

The target in test [5] is T5, Neuropeptide FF receptor 1 (Homo sapiens, UniProt Q9GZQ6). Put plainly: Displacement of (D-[125I]Tyr1, MePhe3)-NPFF from NPFFR1 at 10 uM after 2 hrs. The essentials:
as §1

Test [6] addresses T6, Neuropeptide FF receptor 2 (Homo sapiens, UniProt Q9Y5X5). The test is described as follows: Displacement of (D-[125I]Tyr1, MePhe3)-NPFF from NPFFR2 at 10 uM after 2 hrs. The essentials:
as §1

Test [7] concerns the target T5, Neuropeptide FF receptor 1. Put plainly: Agonist activity at NPFFR1 expressed in HEK293T cells co-expressing Gqi5 assessed as increase of intracellular calcium mobilization after 1 hr. Format: functional, cell-based. As to conditions: HEK-293T. (Calcium assays in cells follow changes in intracellular calcium, usually with a dye or a luminescent sensor.)
In test [8] the target is T6, Neuropeptide FF receptor 2. The test is described as follows: Agonist activity at NPFFR2 expressed in HEK293T cells co-expressing Gqi5 assessed as increase of intracellular calcium mobilization after 1 hr. Format: functional, cell-based. As to conditions: HEK-293T.
For test [9], the target named is T5, Neuropeptide FF receptor 1. The test is described as follows: Agonist activity at NPFFR1 expressed in HEK293T cells co-expressing Gqi5 assessed as increase of intracellular calcium mobilization at 0.24 uM after 1 hr. To be noted: HEK-293T. Format: functional, cell-based.
For test [10], the system named is Rattus norvegicus. The test is described as follows: Increase of luteinizing hormone level in Wistar-imamichi rat plasma at 0.25 nmol, administered intracerebroventricularly in preoptic area after 3 hrs measured every 6 mins by double-antibody radioimmunoassay. Format: functional, organism-based. The essentials: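 Male rats given 0.25 nmol peptide into the preoptic area. Blood sampled every 6 min over 3 h; plasma LH expressed as area under the curve. Mean ± SEM of five or more experiments.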

Test [11] is filed under the species Rattus norvegicus. Put plainly: Increase of GnRH release in Wistar-imamichi rat median eminence at 1 uM after 30 mins by double-antibody radioimmunoassay. Format: functional. The essentials:
(§2)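 Rat median eminence incubated in vitro with peptide. Released GnRH quantified by double-antibody radioimmunoassay with [125I]-labeled GnRH; mean ± SEM of triplicate or more experiments.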

The target in test [12] is T6, Neuropeptide FF receptor 2. The test is described as follows: Agonist activity at NPFFR2 expressed in CHO cells assessed as inhibition of forskolin-induced cAMP accumulation at up to 100 uM after 30 mins. In general terms: cAMP levels reflect the balance of adenylyl cyclase and phosphodiesterase activity.
Test [13] deals with T5, Neuropeptide FF receptor 1. The test is described as follows: Agonist activity at NPFFR1 expressed in CHO cells assessed as inhibition of forskolin-induced cAMP accumulation at up to 100 uM after 30 mins.
The target in test [14] is T5, Neuropeptide FF receptor 1. The test is described as follows: Displacement of (D-[125I]Tyr1, MePhe3)-NPFF from NPFFR1 after 2 hrs. The essentials: (§3)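 Dose–response inhibition of (d-[125I]Tyr1, MePhe3)-NPFF binding to NPFFR1 or NPFFR2. IC50 is the concentration giving 50% inhibition of radioligand binding, taken from dose–response curves built from triplicate data points.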

Test [15] has as its target T6, Neuropeptide FF receptor 2. Put plainly: Displacement of (D-[125I]Tyr1, MePhe3)-NPFF from NPFFR2 after 2 hrs. The essentials:
as §3

Test [16] is filed under the species Rattus norvegicus. Put plainly: Increase of GnRH release in Wistar-imamichi rat median eminence at 0.1 uM after 30 mins by double-antibody radioimmunoassay. Format: functional. The essentials:
as §2

Test [17] has as its target T7, KiSS-1 receptor (Homo sapiens, UniProt Q969F8). The test is described as follows: Displacement of [125I]kisspeptin-15 from GPR54.
Test [18] has as its target T7, KiSS-1 receptor. The test is described as follows: Agonist activity at GPR54 expressed in CHO cells assessed as increase of intracellular calcium mobilization at 10 uM after 1 hr. Format: functional, cell-based.

Activity calls are given as the source filed them. The calls are words filed in the database; no cut-off is given here.

One may read the IC50 as the concentration that inhibits the measured activity by half. High values mean weaker potency in that assay, low ones greater potency in that assay.

T6 sequence (Q9Y5X5 whole entry): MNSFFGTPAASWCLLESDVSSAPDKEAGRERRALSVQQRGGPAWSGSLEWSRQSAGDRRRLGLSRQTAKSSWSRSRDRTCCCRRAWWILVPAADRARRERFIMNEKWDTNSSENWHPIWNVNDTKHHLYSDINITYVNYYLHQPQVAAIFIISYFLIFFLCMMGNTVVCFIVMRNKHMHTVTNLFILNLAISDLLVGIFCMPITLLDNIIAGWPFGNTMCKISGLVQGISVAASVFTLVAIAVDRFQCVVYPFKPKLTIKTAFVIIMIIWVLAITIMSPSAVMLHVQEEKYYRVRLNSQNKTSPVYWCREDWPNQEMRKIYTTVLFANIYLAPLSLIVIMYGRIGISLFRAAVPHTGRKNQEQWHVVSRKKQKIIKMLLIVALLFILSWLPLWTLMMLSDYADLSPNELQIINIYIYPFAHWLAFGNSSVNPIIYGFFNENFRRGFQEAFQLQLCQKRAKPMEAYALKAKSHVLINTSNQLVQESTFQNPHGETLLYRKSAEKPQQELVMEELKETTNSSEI
T5 sequence (Q9GZQ6 whole entry): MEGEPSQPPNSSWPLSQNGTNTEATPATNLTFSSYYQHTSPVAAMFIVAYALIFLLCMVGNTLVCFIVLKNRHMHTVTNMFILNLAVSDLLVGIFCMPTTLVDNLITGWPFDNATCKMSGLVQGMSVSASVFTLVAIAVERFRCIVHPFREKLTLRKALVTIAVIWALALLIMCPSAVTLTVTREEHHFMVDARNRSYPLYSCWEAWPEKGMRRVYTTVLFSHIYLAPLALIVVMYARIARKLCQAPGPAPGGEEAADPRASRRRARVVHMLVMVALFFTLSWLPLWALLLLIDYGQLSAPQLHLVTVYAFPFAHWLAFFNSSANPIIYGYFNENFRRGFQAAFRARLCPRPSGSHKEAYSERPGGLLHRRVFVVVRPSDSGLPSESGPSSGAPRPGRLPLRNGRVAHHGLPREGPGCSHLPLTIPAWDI
T7 sequence (Q969F8 whole entry): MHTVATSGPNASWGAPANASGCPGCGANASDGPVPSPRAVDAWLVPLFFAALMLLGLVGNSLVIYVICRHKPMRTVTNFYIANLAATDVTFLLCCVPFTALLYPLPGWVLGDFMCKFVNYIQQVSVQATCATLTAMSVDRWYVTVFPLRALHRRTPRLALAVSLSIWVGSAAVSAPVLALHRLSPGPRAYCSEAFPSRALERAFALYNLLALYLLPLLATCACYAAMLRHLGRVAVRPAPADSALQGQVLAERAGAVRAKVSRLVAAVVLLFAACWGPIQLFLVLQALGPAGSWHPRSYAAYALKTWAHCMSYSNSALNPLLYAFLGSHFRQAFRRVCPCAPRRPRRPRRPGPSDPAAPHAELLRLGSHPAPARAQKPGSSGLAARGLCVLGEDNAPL

In the case of `CC(C)C[C@H](/C=C/CNC(=O)[C@H](Cc1ccccc1)NC(=O)c1ccc(F)cc1)C(=O)N[C@@H](CCCNC(=N)N)C(=O)N[C@@H](Cc1c[nH]c2ccccc12)C(N)=O`, the result in test [1], in test [2] and in test [3] was inactive. Further, the Activity was 16.1% in test [4]; 88.3% in test [5]; 95.7% in test [6]; “Dose-dependent effect” in test [7]; “Dose-dependent effect” in test [8]; 52% in test [9]. Besides, the result in the test with Rattus norvegicus [10] and in the test listed under Rattus norvegicus [11] was Active. Moreover, the inhibition result in [12] and in test [13] was “Active” throughout.
For the compound `CC(C)C[C@H](NC(=O)CNC(=O)[C@H](Cc1ccccc1)NC(=O)[C@H](CO)NC(=O)[C@H](CC(N)=O)NC(=O)[C@H](Cc1c[nH]c2ccccc12)NC(=O)[C@H](CC(N)=O)NC(=O)[C@@H](N)Cc1ccc(O)cc1)C(=O)N[C@@H](CCCNC(=N)N)C(=O)N[C@@H](Cc1ccccc1)C(N)=O` [KISSPEPTIN-10], the IC50 in test [14] is 4.7 nM; in [15] it was 76 nM. Further, in [9], the Activity worked out at 86%. Besides, the result in the test on Rattus norvegicus [10] and in the test filed under Rattus norvegicus [16] was Active. In addition, the inhibition result in test [12] and in [13] was “Active” each time.
`CC(C)C[C@H](/C=C/CNC(=O)[C@H](Cc1ccccc1)NC(=O)c1ccc(F)cc1)C(=O)N[C@@H](CCCN=C(N)N)C(=O)N[C@@H](Cc1c[nH]c2ccccc12)C(N)=O`: the concentration for half-maximal inhibition (IC50) in test [14] worked out at 640 nM; in test [15] it was 2400 nM.
In turn, `CN(C)c1cccc2c(S(=O)(=O)N3CCC[C@H]3C(=O)N[C@@H](CCC(N)=O)C(=O)N[C@@H](CCCNC(=N)N)C(=O)N[C@@H](Cc3ccccc3)C(N)=O)cccc12` gave an IC50 at KiSS-1 receptor [17] of 16000 nM. The outcome on KiSS-1 receptor [18] was inactive.
Turning to `N=C(N)NCCC[C@H](NC(=O)C12CC3CC(CC(C3)C1)C2)C(=O)N[C@@H](Cc1ccccc1)C(N)=O`, on KiSS-1 receptor [18], the outcome was inactive.
Take H-SLAAPQRF-OH: the half-maximal inhibitory concentration (IC50) was over 30000 nM on KiSS-1 receptor [17], 1.9 nM in test [14] and 0.79 nM in [15].
For `CC(C)C[C@H](NC(=O)CNC(=O)[C@H](Cc1ccccc1)NC(=O)c1ccc(F)cc1)C(=O)N[C@@H](CCCNC(=N)N)C(=O)N[C@@H](Cc1c[nH]c2ccccc12)C(N)=O`, the result in [1], in test [2] and in test [3] was inactive. For the same compound, the Activity was 21.1% in test [4]; 99.4% in [5]; 90.7% in [6]; “Dose-dependent effect” in [7]; “Dose-dependent effect” in [8]; 49% in [9]. In addition, the outcome in the test on Rattus norvegicus [10] and in the test filed under Rattus norvegicus [11] was Active. Besides, the inhibition entry in test [12] and in [13] was “Active” each time.
`NC(=O)[C@H](Cc1ccccc1)NC(=O)[C@H](CCCN=C(N)N)NC(=O)C12CC3CC(CC(C3)C1)C2` showed a half-inhibitory concentration (IC50) on KiSS-1 receptor [17] of 830 nM.
As to `CC(C)C[C@H](NC(=O)CNC(=O)[C@H](Cc1ccccc1)NC(=O)c1ccc(F)cc1)C(=O)N[C@@H](CCCN=C(N)N)C(=O)N[C@@H](Cc1c[nH]c2ccccc12)C(N)=O`, the 50% inhibitory concentration (IC50) in [14] is 160 nM; in [15], 1800 nM.
